From ChEMBL document CHEMBL3734694, “Design, synthesis, and anticancer evaluation of long-chain alkoxylated mono-carbonyl analogues of curcumin” (Eur J Med Chem, 2015)
Converted amounts (≈) assume the structure as drawn. The source made the active and inactive calls. The calls are words filed in the database; no cut-off is given here.

Experiments:
[1] = Cytotoxicity against human MGC803 cells assessed as inhibition of cell proliferation incubated for 72 hrs by MTS assay; assay type: functional, cell-based; details: MGC-803, 72 h
How it was run: (§1)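 Cells in RPMI-1640 with 10% heat-inactivated FBS at 37°C, 5% CO2. Seeded at 4000 cells/well in triplicate and attached overnight. Exposed to various concentrations for 72 h. MTS added for a further 4 h; absorbance at 490 nm. IC50 = concentration for 50% growth inhibition, as mean ± SEM of three independent tests.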

[2] = Cytotoxicity against human SGC7901 cells assessed as inhibition of cell proliferation incubated for 72 hrs by MTS assay; assay type: functional, cell-based; details: SGC-7901, 72 h; how it was run: as §1
[3] = Cytotoxicity against human SW620 cells assessed as inhibition of cell proliferation incubated for 72 hrs by MTS assay; assay type: functional, cell-based; details: SW-620, 72 h; how it was run: as §1
CT26 [4] = assay: Cytotoxicity against mouse CT26 cells assessed as inhibition of cell proliferation incubated for 72 hrs by MTS assay; assay type: functional, cell-based; details: CT26, 72 h; how it was run: as §1
[5] = Cytotoxicity against human GES-1 cells assessed as inhibition of cell proliferation incubated for 72 hrs by MTS assay; assay type: functional, cell-based; details: GES1, 72 h; how it was run: as §1
[6] = Cytotoxicity against human MGC803 cells assessed as inhibition of cell proliferation at 10 uM incubated for 72 hrs by MTS assay; assay type: functional; details: MGC-803, 72 h
How it was run: (§2)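 Single-concentration MTS screen at 10 μM. Cells in RPMI-1640 with 10% FBS, seeded at 4000 cells/well in triplicate, attached overnight, then exposed for 72 h at 37°C, 5% CO2. MTS for 4 h; absorbance 490 nm. Reported as % inhibition.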

[7] = Cytotoxicity against human SGC7901 cells assessed as inhibition of cell proliferation at 10 uM incubated for 72 hrs by MTS assay; assay type: functional; details: SGC-7901, 72 h; how it was run: as §2
[8] = Cytotoxicity against human SW620 cells assessed as inhibition of cell proliferation at 10 uM incubated for 72 hrs by MTS assay; assay type: functional; details: SW-620, 72 h; how it was run: as §2
CT26 [9] = assay: Cytotoxicity against mouse CT26 cells at 10 uM assessed as inhibition of cell proliferation incubated for 72 hrs by MTS assay; assay type: functional; details: CT26, 72 h; how it was run: as §2
[10] = Solubility of compound in water
SGC-7901 [11] = assay: Induction of apoptosis in human SGC7901 cells assessed as necrotic cells and late apoptotic cells incubated for 30 hrs by PI and Annexin V-FITC-based flow cytometric analysis; assay type: functional, cell-based
How it was run: (§3)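 SGC7901 cells grown to 80% confluency in 6-well plates, then treated 30 h with 2.5, 5 or 10 μM. DMSO negative control. Cells washed in ice-cold PBS and stained with FITC-Annexin V and PI in binding buffer. Read by flow cytometry: UR = necrotic/late apoptotic, LR = early apoptotic. Three separate experiments.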

SGC-7901 [12] = assay: Induction of apoptosis in human SGC7901 cells assessed as increase in cleaved PARP incubated for 24 hrs by immunoblotting; assay type: functional, cell-based
How it was run: (§4)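 SGC7901 cells treated 24 h at 2.5, 5 or 10 μM. Lysed on ice for 30 min; 60 µg protein run on 10% SDS-PAGE and transferred to PVDF. Blocked in 5% milk. Primary antibodies (cleaved PARP, pro-caspase-3, Bcl-2) overnight at 4°C, HRP secondary 1:300 for 1 h at room temperature. ECL detection. Three experiments.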

SGC-7901 [13] = assay: Induction of apoptosis in human SGC7901 cells assessed as decrease in procaspase-3 fragments at 2.5 to 10 uM incubated for 24 hrs by immunoblotting; assay type: functional, cell-based; how it was run: as §4
SGC-7901 [14] = assay: Induction of apoptosis in human SGC7901 at 10 uM incubated for 30 hrs by PI and Annexin V-FITC-based flow cytometric analysis; assay type: functional; how it was run: as §3
SGC-7901 [15] = assay: Induction of apoptosis in human SGC7901 cells assessed as decrease in BCL2 expression at 2.5 to 10 uM incubated for 24 hrs by immunoblotting; assay type: functional, cell-based; how it was run: as §4
[16] = Antitumor activity against human SGC7901 cells xenografted in nude mouse at 100 mg/kg, po qd for 23 days; assay type: functional; details: SGC-7901, po, 552 h
How it was run: (§5)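 SGC7901 xenograft: female nude mice, 8 weeks old, given 10 million cells s.c. At about 40 mm³, randomized to 0.5% CMCNA vehicle or oral daily doses for 23 consecutive days. Calipers every 2 days; volume = π/6 × large diameter × (small diameter)². %ΔT/ΔC determined. Tumours weighed after sacrifice on the final day. Mean ± SEM; Student's t-test.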

SGC-7901 [17] = assay: Antitumor activity against human SGC7901 cells xenografted in po dosed nude mouse assessed as decrease in tumor weight administered as once daily for 23 days; assay type: functional, organism-based; how it was run: as §5
Mus musculus [18] = assay: Toxicity in po dosed nude mouse xenografted with human SGC7901 cells assessed as loss of body weight at 50 and 100 mg/kg, po qd for 23 days; assay type: organism-based, SGC-7901; details: in vivo, 552 h
How it was run: (§6)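 Female nude mice (8 weeks) bearing s.c. SGC7901 tumours (10 million cells injected) of about 40 mm³. Given 0.5% CMCNA vehicle or 50 or 100 mg/kg/day orally for 23 consecutive days. Observed daily. Body weights monitored for the duration of the study.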

SGC-7901 [19] = assay: Antitumor activity against human SGC7901 cells xenografted in nude mouse assessed as decrease cell proliferation at 50 and 100 mg/kg, po qd for 23 days by Ki67 staining-based immunohistochemistry; assay type: functional, organism-based
How it was run: (§7)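 Female nude mice, eight weeks old, injected s.c. with 10 million SGC7901 cells. At about 40 mm³, randomized to 0.5% CMCNA vehicle or daily oral dosing for 23 consecutive days. Tumour halves fixed in 4% paraformaldehyde. 5 μm sections, citrate antigen retrieval. Primary antibody overnight at 4°C (anti-Ki67 1:50, cleaved caspase-3 1:100), then HRP secondary 1:100 for 2 h at 37°C. DAB stain, hematoxylin counterstain.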

SGC-7901 [20] = assay: Antitumor activity against human SGC7901 cells xenografted in nude mouse assessed as increase in cleaved caspase-3 at 50 and 100 mg/kg, po qd for 23 days by DAB substrate-chromogen staining-based immunohistochemistry; assay type: functional, organism-based; how it was run: as §7
Mus musculus [21] = assay: Toxicity in po dosed nude mouse xenografted with human SGC7901 cells assessed as drug tolerability by measuring clinical parameters at 50 and 100 mg/kg, po qd for 23 days; assay type: organism-based, SGC-7901; details: in vivo, 552 h; how it was run: as §6

## COc1cc(/C=C2\CC/C(=C\c3ccc(OCCCn4ccnc4)c(OC)c3)C2=O)ccc1OCCCn1ccnc1
[1]
  IC50: 2.46 µM
[2]
  IC50: 0.89 µM
[3]
  IC50: 0.95 µM
CT26 [4]
  IC50: 0.36 µM
[5]
  IC50: 7.09 µM
[6]
  inhibition at 10 µM: 16.3%
[7]
  inhibition at 10 µM: 76.8%
[8]
  inhibition at 10 µM: 93.5%
CT26 [9]
  inhibition at 10 µM: 101%
[10]
  solubility: 0.00363 mg/mL (≈ 6.38 µM)

## COc1cc(/C=C2\CC/C(=C\c3ccc(OCCCN4CCCCC4)c(OC)c3)C2=O)ccc1OCCCN1CCCCC1
[1]
  IC50: 0.68 µM
[2]
  IC50: 0.44 µM
[3]
  IC50: 0.39 µM
CT26 [4]
  IC50: 0.18 µM
[5]
  IC50: 0.67 µM
[6]
  inhibition at 10 µM: 86.6%
[7]
  inhibition at 10 µM: 84.2%
[8]
  inhibition at 10 µM: 83.8%
CT26 [9]
  inhibition at 10 µM: 91.9%
[10]
  solubility: 0.00411 mg/mL (≈ 6.82 µM)

## COc1cc(/C=C/C(=O)/C=C/c2cccc(OC)c2OC)ccc1OCCCN1CCOCC1
[1]
  IC50: 2.49 µM
[2]
  IC50: 1.84 µM
[3]
  IC50: 1.02 µM
CT26 [4]
  IC50: 2.38 µM
[5]
  IC50: 2.77 µM
[6]
  inhibition at 10 µM: 77.6%
[7]
  inhibition at 10 µM: 73.7%
[8]
  inhibition at 10 µM: 82.1%
CT26 [9]
  inhibition at 10 µM: 88.9%
SGC-7901 [11]
  Activity: inactive
SGC-7901 [12]
  Activity: inactive
SGC-7901 [13]
  Activity: Active
[10]
  solubility: 0.114 mg/mL (≈ 243 µM)

## COc1ccccc1/C=C/C(=O)/C=C/c1ccc(OCCCN2CCOCC2)c(OC)c1
[1]
  IC50: 2.18 µM
[2]
  IC50: 1.91 µM
[3]
  IC50: 1.22 µM
CT26 [4]
  IC50: 2.56 µM
[5]
  IC50: 2.62 µM
[6]
  inhibition at 10 µM: 80.3%
[7]
  inhibition at 10 µM: 75.3%
[8]
  inhibition at 10 µM: 105%
CT26 [9]
  inhibition at 10 µM: 104%
SGC-7901 [11]
  Activity: Dose-dependent effect
SGC-7901 [14]
  Activity: 50%
SGC-7901 [15]
  Activity: Active
SGC-7901 [12]
  Activity: Dose-dependent effect
SGC-7901 [13]
  Activity: Active
[16]
  inhibition in vivo at 100 mg/kg: 48%
SGC-7901 [17]
  inhibition: Dose-dependent effect
Mus musculus [18]
  Activity: Non-toxic
SGC-7901 [19]
  Activity: Active
SGC-7901 [20]
  Activity: Active
Mus musculus [21]
  Activity: Non-toxic
[10]
  solubility: 0.0212 mg/mL (≈ 48.5 µM)

## CCN(CC)CCCOc1ccc(/C=C2\CCC/C(=C\c3ccc(OCCCN(CC)CC)c(OC)c3)C2=O)cc1OC
[1]
  IC50: 1.72 µM
[2]
  IC50: 1.7 µM
[3]
  IC50: 0.99 µM
CT26 [4]
  IC50: 2.06 µM
[5]
  IC50: 3.45 µM
[6]
  inhibition at 10 µM: 80.4%
[7]
  inhibition at 10 µM: 78%
[8]
  inhibition at 10 µM: 82.6%
CT26 [9]
  inhibition at 10 µM: 91.9%
SGC-7901 [11]
  Activity: Dose-dependent effect
SGC-7901 [15]
  Activity: Active
SGC-7901 [12]
  Activity: Dose-dependent effect
SGC-7901 [13]
  Activity: Active
[10]
  solubility: 0.0216 mg/mL (≈ 36.5 µM)
